Source: ChEMBL document CHEMBL2417506, “Synthesis and antiprotozoal activity of original porphyrin precursors and derivatives” (Eur J Med Chem, 2013)
Activity calls are given as the source filed them. The rule behind the calls is not given here.

Key:
[1] = tested on: Plasmodium berghei; assay: Antimalarial activity against chloroquine-sensitive Plasmodium berghei NK-173 infected in Swiss albino mouse assessed as quantal survival at 38.5 mg/kg, ip qd for 3 days measured on day 10; assay type: functional, organism-based; set-up: dose 38.5 mg/kg
Outline: (§1)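 Female Swiss albino mice (18–20 g) were infected i.v. on day 0 with 10^6 parasitized RBC in 0.2 ml PBS from a donor mouse, in groups of 10. Dosing was i.p. over days 0–3 and stopped if toxicity appeared. Chloroquine control was 100 µmoles/kg. Giemsa tail smears and RBC counts were taken on days 4, 7, 8, 9, 10 and 14. Mice were followed for deaths.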

[2] = tested on: Plasmodium berghei; assay: Antimalarial activity against chloroquine-sensitive Plasmodium berghei NK-173 infected in Swiss albino mouse assessed as quantal survival at 38.5 mg/kg, ip administered 4 times per day for 3 days measured on day 14; assay type: functional, organism-based; set-up: dose 38.5 mg/kg; outline: as §1
[3] = tested on: Plasmodium berghei; assay: Antimalarial activity against chloroquine-sensitive Plasmodium berghei NK-173 infected in Swiss albino mouse assessed as reduction parasitemia at 38.5 mg/kg, ip qd […] by Giemsa staining relative to control; assay type: functional; set-up: scale not given: the % may be the effect or the level left; settings: route intraperitoneal
Outline: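 Four-day Peters test in female Swiss albino mice (18–20 g), groups of 10. Infected i.v. on day 0 with 10^6 parasitized RBC in 0.2 ml PBS, then dosed i.p. on days 0–3, stopped if toxicity appeared. Parasitemia read from Giemsa-stained tail-blood smears and reported as % reduction at day 4.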

[4] = tested on: Leishmania donovani; assay: Antileishmanial activity against amastigotes forms of Leishmania donovani MHOM/ET/67/HU3 infected in Swiss mouse peritoneal macrophages at 20 uM after 5 days; assay type: functional, organism-based
Outline: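 Peritoneal macrophages from female Swiss mice (18–20 g) infected after 24 h with stationary-phase L. donovani promastigotes at 10 parasites per macrophage. Free promastigotes removed at 18 h, then amastigotes treated. Medium with drug renewed at 48 h, stopped at day 5. Percentage of infected macrophages scored microscopically after Giemsa staining. Run in triplicate.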

[5] = tested on: Plasmodium berghei; assay: Antimalarial activity against chloroquine-sensitive Plasmodium berghei NK-173 infected in Swiss albino mouse assessed as quantal survival at 38.5 mg/kg, ip qd for 3 days measured on day 9; assay type: functional, organism-based; set-up: dose 38.5 mg/kg; outline: as §1
[6] = tested on: Mus musculus; assay: Toxicity in chloroquine-sensitive Plasmodium berghei NK-173 infected Swiss albino mouse assessed as death day at 100 mg/kg, ip bid for 3 days measured up to 4 days; assay type: organism-based; set-up: dose 100 mg/kg, route intraperitoneal; settings: in vivo; outline: as §1
[7] = tested on: Mus musculus; assay: Toxicity in chloroquine-sensitive Plasmodium berghei NK-173 infected Swiss albino mouse assessed as mortality at 38.5 mg/kg, ip administered 4 times per day for 3 days measured up to 4 days; assay type: organism-based; set-up: dose 38.5 mg/kg, route intraperitoneal; settings: in vivo; outline: as §1
[8] = tested on: Plasmodium berghei; assay: Antimalarial activity against chloroquine-sensitive Plasmodium berghei NK-173 infected in Swiss albino mouse assessed as quantal survival at 38.5 mg/kg, ip qd for 3 days measured on day 14; assay type: functional, organism-based; set-up: dose 38.5 mg/kg; outline: as §1
[9] = tested on: Plasmodium berghei; assay: Antimalarial activity against chloroquine-sensitive Plasmodium berghei NK-173 infected in Swiss albino mouse assessed as quantal survival at 38.5 mg/kg, ip qd for 3 days measured on day 7; assay type: functional, organism-based; set-up: dose 38.5 mg/kg; outline: as §1
[10] = tested on: Mus musculus; assay: Toxicity in chloroquine-sensitive Plasmodium berghei NK-173 infected Swiss albino mouse assessed as mortality at 38.5 mg/kg, ip qd for 3 days measured up to 4 days; assay type: organism-based; set-up: dose 38.5 mg/kg, route intraperitoneal; settings: in vivo; outline: as §1
[11] = tested on: Plasmodium berghei; assay: Antimalarial activity against chloroquine-sensitive Plasmodium berghei NK-173 infected in Swiss albino mouse assessed as quantal survival at 38.5 mg/kg, ip administered 4 times per day for 3 days measured on day 8; assay type: functional, organism-based; set-up: dose 38.5 mg/kg; outline: as §1
[12] = Cytotoxicity against Swiss mouse peritoneal macrophages at 20 uM after 5 days by MTT assay; assay type: cell-based, Peritoneal macrophage cell
Outline: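 Thioglycolate-elicited peritoneal macrophages from female Swiss mice, 5 × 10^4/well in RPMI 1640 with 10% FCS, 25 mM Hepes and 2 mM L-glutamine. Washed at 4 h to remove fibroblasts. Drug-containing medium added at 48 h, stopped at day 5. Viability read by MTT.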

[13] = tested on: Plasmodium berghei; assay: Antimalarial activity against chloroquine-sensitive Plasmodium berghei NK-173 infected in Swiss albino mouse assessed as quantal survival at 76.9 mg/kg, ip qd for 3 days measured on day 7; assay type: functional, organism-based; set-up: dose 76.9 mg/kg; outline: as §1
[14] = tested on: Plasmodium berghei; assay: Antimalarial activity against chloroquine-sensitive Plasmodium berghei NK-173 infected in Swiss albino mouse assessed as quantal survival at 76.9 mg/kg, ip qd for 3 days measured on day 14; assay type: functional, organism-based; set-up: dose 76.9 mg/kg; outline: as §1
[15] = tested on: Plasmodium falciparum; assay: Antimalarial activity against Plasmodium falciparum 3D7 infected in human O positive erythrocytes assessed as reduction of parasite growth after 24 to 44 hrs by Giemsa staining; assay type: functional, organism-based
Outline: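 Sorbitol-synchronized ring-stage 3D7 parasites in O+ erythrocytes (5% v/v suspension, 0.5% parasitemia) exposed to compounds from DMSO stock for 44 h at 37 °C. Growth measured by pLDH ELISA after freeze-thaw hemolysis and by Giemsa thin smears at 24 and 44 h, counting at least 5000 erythrocytes. Expressed as % reduction against medium-only control.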

[16] = tested on: Plasmodium berghei; assay: Antimalarial activity against chloroquine-sensitive Plasmodium berghei NK-173 infected in Swiss albino mouse assessed as quantal survival at 38.5 mg/kg, ip administered 4 times per day for 3 days measured on day 7; assay type: functional, organism-based; set-up: dose 38.5 mg/kg; outline: as §1
[17] = tested on: Plasmodium berghei; assay: Antimalarial activity against chloroquine-sensitive Plasmodium berghei NK-173 infected in Swiss albino mouse assessed as host survival at 38.5 mg/kg, ip qd for 3 days measured on day 30; assay type: functional; settings: NK-173, ip, route intraperitoneal; outline: as §1
[18] = tested on: Plasmodium berghei; assay: Antimalarial activity against chloroquine-sensitive Plasmodium berghei NK-173 infected in Swiss albino mouse assessed as host survival at 38.5 mg/kg, ip administered 4 times per day for 3 days measured on day 30; assay type: functional; settings: NK-173, ip, route intraperitoneal; outline: as §1
[19] = tested on: Leishmania donovani; assay: Antileishmanial activity against promastigote forms of Leishmania donovani MHOM/ET/67/HU3 after 3 days by MTT assay; assay type: functional, organism-based; settings: MHOM/ET/67/HU3, 72 h
Outline: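 Log-phase promastigotes at 10^6 cells/mL in supplemented M-199. Serial dilutions gave final concentrations of 100 µM to 50 nM, in triplicate. Incubated 3 days at 27 °C, dark, 5% CO2. Viability read by MTT reduction, with Triton X100/HCl lysis and absorbance at 570 nm. IC50 ± SD.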

[20] = tested on: Plasmodium berghei; assay: Antimalarial activity against chloroquine-sensitive Plasmodium berghei NK-173 infected in Swiss albino mouse assessed as host survival at 76.9 mg/kg, ip qd for 3 days measured on day 30; assay type: functional; settings: NK-173, ip, route intraperitoneal; outline: as §1
[21] = tested on: Trypanosoma brucei brucei; assay: Trypanocidal activity against Trypanosoma brucei brucei by drug incubation infectivity test; assay type: functional; settings: read-out: MEC
[22] = tested on: Plasmodium berghei; assay: Antimalarial activity against chloroquine-sensitive Plasmodium berghei NK-173 infected in Swiss albino mouse assessed as reduction parasitemia at 76.9 mg/kg, […] by Giemsa staining relative to control; assay type: functional; set-up: scale not given: the % may be the effect or the level left; settings: route intraperitoneal
[23] = tested on: Plasmodium berghei; assay: Antimalarial activity against chloroquine-sensitive Plasmodium berghei NK-173 infected in Swiss albino mouse assessed as quantal survival at 100 mg/kg, ip bid for 3 days measured on day 14; assay type: functional, organism-based; set-up: dose 100 mg/kg; outline: as §1
[24] = tested on: Mus musculus; assay: Toxicity in chloroquine-sensitive Plasmodium berghei NK-173 infected Swiss albino mouse assessed as mortality at 76.9 mg/kg, ip qd for 3 days measured up to 4 days; assay type: organism-based; set-up: dose 76.9 mg/kg, route intraperitoneal; settings: in vivo; outline: as §1
[25] = tested on: Plasmodium berghei; assay: Antimalarial activity against chloroquine-sensitive Plasmodium berghei NK-173 infected in Swiss albino mouse assessed as quantal survival at 76.9 mg/kg, ip qd for 3 days measured on day 10; assay type: functional, organism-based; set-up: dose 76.9 mg/kg; outline: as §1
[26] = tested on: Plasmodium berghei; assay: Antimalarial activity against chloroquine-sensitive Plasmodium berghei NK-173 infected in Swiss albino mouse assessed as host survival at 100 mg/kg, ip bid for 3 days measured on day 30; assay type: functional; settings: NK-173, ip, route intraperitoneal; outline: as §1

COc1cc(-c2c3nc(c(N4C(=O)CC[C@H]4C(=O)O)c4ccc([nH]4)c(-c4cc(OC)c(OC)c(OC)c4)c4nc(cc5ccc2[nH]5)C=C4)C=C3)cc(OC)c1OC
Survival [1]: inactive
Survival [2]: inactive
Activity [3]: 0%
Activity [4]: inactive
Survival [5]: inactive
Time [6]: 2 days
Activity [7]: Non-toxic
Survival [8]: inactive
Survival [9]: Active
Activity [10]: Non-toxic
Survival [11]: Active
CC50 at 120 h [12]: > 100 µM
Survival [13]: Active
Survival [14]: inactive
IC50 [15]: 0.02 µM
Survival [16]: Active
survival at 38.5 mg/kg [17]: 0%
survival at 38.5 mg/kg [18]: 0%
IC50 [19]: 57.2 µM
survival at 76.9 mg/kg [20]: 0%
minimal effective concentration [21]: 25 µM
Activity [22]: 40%
Survival [23]: inactive
Activity [24]: Non-toxic
Survival [25]: inactive
survival at 100 mg/kg [26]: 0%
